Measurements from PMC4885513 (The Journal of Pharmacology and Experimental Therapeutics, 2016).
Entries after “also recorded” stand apart in the source; their conditions may differ. Where two headings read alike, the source gives them in different places.

Assays:
α1β3γ2S receptors [1] = molecular target: T1, α1β3γ2S receptors (Rattus norvegicus, UniProt P62813+P63079); assay: IGABA enhancement; format: cell-based; conditions: for Emax: read-out: maximal IGABA enhancement (Emax); for Hill-coefficient (nH): GABA EC3-7, Xenopus oocytes
T1 sequence (P63079 26-473): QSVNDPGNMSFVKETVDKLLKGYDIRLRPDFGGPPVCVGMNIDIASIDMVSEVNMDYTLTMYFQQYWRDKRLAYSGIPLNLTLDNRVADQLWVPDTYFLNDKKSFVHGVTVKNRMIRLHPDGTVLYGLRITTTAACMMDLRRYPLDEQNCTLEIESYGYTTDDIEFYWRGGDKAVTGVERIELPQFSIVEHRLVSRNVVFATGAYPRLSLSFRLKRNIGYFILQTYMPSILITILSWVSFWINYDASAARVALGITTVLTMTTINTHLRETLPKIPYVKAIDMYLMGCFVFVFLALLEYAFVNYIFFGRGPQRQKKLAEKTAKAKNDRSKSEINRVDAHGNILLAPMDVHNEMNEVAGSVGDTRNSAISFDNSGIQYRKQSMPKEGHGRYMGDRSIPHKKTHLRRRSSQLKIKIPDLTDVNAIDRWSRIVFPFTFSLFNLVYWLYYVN
T1 sequence (P62813 28-455): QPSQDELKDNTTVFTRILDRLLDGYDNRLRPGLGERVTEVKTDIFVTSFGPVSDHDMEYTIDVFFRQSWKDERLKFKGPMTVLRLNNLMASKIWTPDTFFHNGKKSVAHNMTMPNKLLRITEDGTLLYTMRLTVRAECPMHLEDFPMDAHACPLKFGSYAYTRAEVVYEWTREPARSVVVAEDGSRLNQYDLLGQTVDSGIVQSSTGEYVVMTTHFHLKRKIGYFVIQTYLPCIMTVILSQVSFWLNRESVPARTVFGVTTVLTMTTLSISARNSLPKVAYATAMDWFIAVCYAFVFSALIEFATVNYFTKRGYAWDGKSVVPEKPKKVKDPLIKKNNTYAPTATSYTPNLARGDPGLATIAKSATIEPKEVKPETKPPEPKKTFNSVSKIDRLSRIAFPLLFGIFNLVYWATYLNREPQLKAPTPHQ
T1 sequence (P18508 39-466 partner): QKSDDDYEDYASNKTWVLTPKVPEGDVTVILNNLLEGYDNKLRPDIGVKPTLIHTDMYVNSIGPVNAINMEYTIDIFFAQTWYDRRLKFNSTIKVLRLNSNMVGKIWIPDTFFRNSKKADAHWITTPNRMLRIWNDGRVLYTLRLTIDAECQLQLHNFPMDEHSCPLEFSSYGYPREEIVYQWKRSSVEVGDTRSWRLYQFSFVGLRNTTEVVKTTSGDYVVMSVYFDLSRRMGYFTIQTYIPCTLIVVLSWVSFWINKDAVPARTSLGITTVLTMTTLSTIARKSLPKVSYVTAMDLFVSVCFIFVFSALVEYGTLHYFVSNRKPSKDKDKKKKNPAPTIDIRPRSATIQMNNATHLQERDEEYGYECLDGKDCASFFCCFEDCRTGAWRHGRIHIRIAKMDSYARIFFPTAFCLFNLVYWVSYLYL
Outline: (§1)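 Rat α1, β1/β2/β3 and γ2S cRNAs (100–2000 ng/μl/subunit, about 10–50 nl) were injected into collagenase-treated stage V–VI Xenopus oocytes held at 18°C in ND96. The α:β:γ ratio was 1:1:10 for β2 and β3 and 3:1:10 for β1. Recordings used two-electrode voltage clamp at −70 mV in a HEPES bath at pH 7.4. Compound (≤500 µM, DMSO matched) was applied with per-oocyte GABA EC3–7 by fast perfusion. Oocytes above 5 µA were excluded. Enhancement = I(GABA+Comp)/IGABA − 1, Hill-fitted for EC50, Emax and nH; ≥3 oocytes, ≥2 batches.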

locomotor activity = assay: Open-field test; format: in vivo, male C57BL/6N mice; conditions: for total distance covered in the open field test: 30 min before test, 10 min test, control 38.3 ± 1.5 m
α1β2γ2S receptors = α1β2γ2S receptors (Rattus norvegicus, UniProt P62813+P63138); assay: IGABA enhancement; format: cell-based; conditions: for Hill-coefficient (nH): α1β2γ2S, GABA EC3-7, Xenopus oocytes; for Emax: read-out: maximal IGABA enhancement (Emax)
Chain of α1β2γ2S receptors (P63138 25-474 limits assumed): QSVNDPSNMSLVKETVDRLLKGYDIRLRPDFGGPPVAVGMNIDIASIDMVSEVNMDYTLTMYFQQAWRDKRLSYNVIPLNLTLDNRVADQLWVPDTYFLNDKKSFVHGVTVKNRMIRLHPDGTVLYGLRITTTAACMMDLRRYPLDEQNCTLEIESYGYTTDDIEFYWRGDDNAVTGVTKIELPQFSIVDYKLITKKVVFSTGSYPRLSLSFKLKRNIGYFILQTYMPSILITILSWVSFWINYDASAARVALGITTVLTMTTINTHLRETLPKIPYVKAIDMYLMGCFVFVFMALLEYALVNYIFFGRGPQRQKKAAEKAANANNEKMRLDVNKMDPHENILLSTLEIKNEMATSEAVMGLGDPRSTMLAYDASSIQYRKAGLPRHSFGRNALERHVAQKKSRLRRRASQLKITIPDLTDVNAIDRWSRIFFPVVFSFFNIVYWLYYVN
Chain of α1β2γ2S receptors (P62813 28-455): as the sequence (P62813 28-455) above
Chain of α1β2γ2S receptors (P18508 39-466 partner): as the sequence (P18508 39-466 partner) above
Outline: as §1

α1β1γ2S receptors = α1β1γ2S receptors (Rattus norvegicus, UniProt P15431+P62813); assay: IGABA enhancement; format: cell-based; conditions: for Emax: read-out: maximal IGABA enhancement (Emax); for Hill-coefficient (nH): α1β1γ2S, GABA EC3-7, Xenopus oocytes
Chain of α1β1γ2S receptors (P15431 26-474): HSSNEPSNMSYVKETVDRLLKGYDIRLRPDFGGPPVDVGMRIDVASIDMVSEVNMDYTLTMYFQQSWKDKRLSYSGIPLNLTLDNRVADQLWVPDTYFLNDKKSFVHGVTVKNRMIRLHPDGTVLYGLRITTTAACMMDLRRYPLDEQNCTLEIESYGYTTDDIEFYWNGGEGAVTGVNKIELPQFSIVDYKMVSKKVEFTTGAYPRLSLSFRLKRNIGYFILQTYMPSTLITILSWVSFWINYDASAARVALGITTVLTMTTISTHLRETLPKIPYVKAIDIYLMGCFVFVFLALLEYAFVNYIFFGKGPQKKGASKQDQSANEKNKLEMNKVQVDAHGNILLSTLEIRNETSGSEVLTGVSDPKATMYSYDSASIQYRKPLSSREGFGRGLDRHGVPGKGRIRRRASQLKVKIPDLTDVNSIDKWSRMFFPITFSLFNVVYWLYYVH
Chain of α1β1γ2S receptors (P62813 28-455): as the sequence (P62813 28-455) above
Chain of α1β1γ2S receptors (P18508 39-466 partner): as the sequence (P18508 39-466 partner) above
Outline: as §1

[2] = system: pentylenetetrazole (PTZ)-induced seizure threshold; assay: PTZ-induced seizure threshold; format: in vivo, male C57BL/6N mice; conditions: for PTZ-induced seizure threshold: 30 min before test, saline control 40.4 ± 1.4
Outline: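 Male C57BL/6N mice aged 3–6 months received compound i.p. 30 min before testing. Vehicle was 0.9% NaCl with 10% DMSO and 3% Tween 80. PTZ (10 mg/ml in saline, pH 7.4) was infused into the tail vein at 100 µl/min in freely moving animals until seizure onset. Threshold was the infused PTZ dose per body weight (mg/kg). ≥3 mice per point; one-way ANOVA with Bonferroni.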

α1β3γ2S receptors [3] = molecular target: T1, α1β3γ2S receptors; conditions: GABA EC3-7, Xenopus oocytes, ref Luger et al. (2015); cited from earlier work
[4] = system: pentylenetetrazole (PTZ)-induced seizure threshold; conditions: 3 mg/kg i.p., 30 min before test; ref Hintersteiner et al. (2014); cited from earlier work
GABAA channels = conditions: ref Khom et al., 2007; cited from earlier work

SMILES | EC50 (α1β3γ2S receptors [1]) [µM] | Emax (α1β3γ2S receptors [1]) [%] | Hill-coefficient (nH) (α1β3γ2S receptors [1]; α1β3γ2S) | total distance covered in the open field test (locomotor activity; 30 mg/kg i.p.) [m] | effect on locomotor activity vs control (locomotor activity; low doses (≤10 mg/kg) i.p.) | EC50 (α1β2γ2S receptors) [µM] | Hill-coefficient (nH) (α1β2γ2S receptors) | EC50 (α1β1γ2S receptors) [µM] | Emax (α1β1γ2S receptors) [%] | Hill-coefficient (nH) (α1β1γ2S receptors) | Emax (α1β2γ2S receptors) [%] | PTZ-induced seizure threshold ([2]; 10 mg/kg i.p.) [mg/kg PTZ] | PTZ-induced seizure threshold ([2]; 30 mg/kg i.p.) [mg/kg PTZ] | effect on locomotor activity vs control (locomotor activity; any tested dose i.p.) | further results
CCN(CC)C(=O)/C(C)=C/[C@@H]1CC[C@@H](C)[C@H]2CCC(C)=C12 [VA-DEA, (E)-3-((4S,7R,7aR)-3,7-dimethyl-2,4,5,6,7,7a-hexahydro-1H-inden-4-yl)-N,N-diethyl-2-methylacrylamide] | 80.8 ± 31.3 | 374 ± 102 | 1.9 ± 0.5 |  |  | 54.4 ± 11.1 | 1.6 ± 0.3 | 97.2 ± 33.8 | 318 ± 84 | 1.8 ± 0.3 | 573 ± 33 |  | 48.7±1.7 | did not reveal any significantly different behavior | 
CC1=C2[C@H](/C=C(\C)C#N)CC[C@@H](C)[C@H]2CC1 [VA-CN, (E)-3-((4S,7R,7aR)-3,7-dimethyl-2,4,5,6,7,7a-hexahydro-1H-inden-4-yl)-2-methylacrylonitrile] | 42.4 ± 15.8 | 522 ± 114 | 2.1 ± 0.8 | 31.5±1.5 | did not affect locomotor activity | 56.5 ± 13.3 | 2.5 ± 0.7 | 73 ± 38.7 | 55 ± 14 | 1.7 ± 0.7 | 765 ± 117 | 51.1 ± 0.6 |  |  | 
CC1=C2[C@H](/C=C(\C)C(=O)O)CC[C@@H](C)[C@H]2CC1 [VA, Valerenic acid, reference compound] |  |  |  | 37.6 ± 2.5 |  | 23.1 ± 4.2 | 1.4 ± 0.2 | 74.4 ± 19.3 | 111 ± 16 | 1.6 ± 0.5 | 721 ± 68 | 49.0 ± 1.8 | 43.4 ± 1.8 | did not differ significantly | Hill-coefficient (nH) (α1β3γ2S receptors [3]): 1.5 ± 0.3; total distance covered in the open field test (locomotor activity; 1 mg/kg i.p.): 34.9 ± 1.3 m; total distance covered in the open field test (locomotor activity; 3 mg/kg i.p.): 38.7 ± 2.1 m; total distance covered in the open field test (locomotor activity; 10 mg/kg i.p.): 38.0 ± 1.4 m; PTZ-induced seizure threshold [4]: 47.7 ± 1.4 mg/kg PTZ; concentration directly activating GABAA channels in the absence of GABA (GABAA channels): ≥ 30 µM; effect on PTZ-induced seizure threshold ([2]; doses <3 mg/kg body weight i.p.): did not alter seizure threshold
CC1=C2[C@H](/C=C(\C)C(N)=O)CC[C@@H](C)[C@H]2CC1 [VA-A, (E)-3-((4S,7R,7aR)-3,7-dimethyl-2,4,5,6,7,7a-hexahydro-1H-inden-4-yl)-2-methylacrylamide] | 7.5 ± 1.8 | 972 ± 69 | 1.5 ± 0.2 | 23.5±2.2 |  | 14 ± 2.2 | 1.4 ± 0.2 | 66.6 ± 34.6 | 218 ± 78 | 1.8 ± 0.6 |  | 55.4 ± 0.7 | 50.6 ± 2.2 |  | total distance covered in the open field test (locomotor activity; 10 mg/kg i.p.): 29.9 ± 2.6 m; effect on locomotor activity vs control (locomotor activity; doses of 1 and 3 mg/kg i.p.): did also not affect the total distance covered; effect on locomotor activity vs control (locomotor activity; doses ≥10 mg/kg i.p., 10 mg/kg): reduced locomotion; also recorded: reduced locomotor activity; PTZ-induced seizure threshold ([2]; 3 mg/kg i.p.): 57.9 ± 1.9 mg/kg PTZ

Now from value to compound, other results behind:

EC50 (α1β3γ2S receptors [1]) [µM] | Emax (α1β3γ2S receptors [1]) [%] | Hill-coefficient (nH) (α1β3γ2S receptors [1]; α1β3γ2S) | total distance covered in the open field test (locomotor activity; 30 mg/kg i.p.) [m] | effect on locomotor activity vs control (locomotor activity; low doses (≤10 mg/kg) i.p.) | EC50 (α1β2γ2S receptors) [µM] | Hill-coefficient (nH) (α1β2γ2S receptors) | EC50 (α1β1γ2S receptors) [µM] | Emax (α1β1γ2S receptors) [%] | Hill-coefficient (nH) (α1β1γ2S receptors) | Emax (α1β2γ2S receptors) [%] | SMILES | PTZ-induced seizure threshold ([2]; 10 mg/kg i.p.) [mg/kg PTZ] | PTZ-induced seizure threshold ([2]; 30 mg/kg i.p.) [mg/kg PTZ] | effect on locomotor activity vs control (locomotor activity; any tested dose i.p.) | further results
6 ± 1 | 668 ± 57 | 1.1 ± 0.1 | 19.2 ± 2.1 | did not affect locomotor activity | 34.1 ± 6.3 | 1.0 ± 0.1 | 23.5 ± 10.9 | 176 ± 43 | 1.8 ± 0.6 |  | CC1=C2[C@H](/C=C(\C)c3nnn[nH]3)CC[C@@H](C)[C@H]2CC1 [VA-TET, 5-((E)-1-((4S,7R,7aR)-3,7-dimethyl-2,4,5,6,7,7a-hexahydro-1H-inden-4-yl)prop-1-en-2-yl)-1H-tetrazole] |  |  |  | increase in potency on β3-containing receptors compared with VA (α1β3γ2S receptors [1]; EC50 ratio VA / VA-TET, α1β3γ2S): approximately threefold; effect on locomotor activity vs control (locomotor activity; doses ≥10 mg/kg i.p.): reduced locomotion; PTZ-induced seizure threshold ([2]; 0.3 mg/kg i.p.): 47.3 ± 0.5 mg/kg PTZ; effect on PTZ-induced seizure threshold ([2]; doses ≥1 mg/kg i.p.): lost its anticonvulsive properties
12.7 ± 0.9 |  | 1.5 ± 0.1 | 29.7 ± 2.0 | did not affect locomotor activity | 9.1 ± 1.4 | 1.5 ± 0.1 | 58.1 ± 16.5 | 387 ± 56 | 1.6 ± 0.3 | 917 ± 36 | CNC(=O)/C(C)=C/[C@@H]1CC[C@@H](C)[C@H]2CCC(C)=C12 [VA-MA, (E)-3-((4S,7R,7aR)-3,7-dimethyl-2,4,5,6,7,7a-hexahydro-1H-inden-4-yl)-N,2-dimethylacrylamide] | 50.4±1.4 | 63.6 ± 2.5 |  | effect on locomotor activity vs control (locomotor activity; doses ≥10 mg/kg i.p.): reduced locomotion
48 ± 16 | 415 ± 61 | 1.4 ± 0.2 |  |  | 63.9 ± 23.7 | 1.3 ± 0.2 | 52.5 ± 20.1 | 305 ± 67 | 1.7 ± 0.5 | 594 ± 36 | CC1=C2[C@H](/C=C(\C)C(=O)N(C)C)CC[C@@H](C)[C@H]2CC1 [VA-DMA, (E)-3-((4S,7R,7aR)-3,7-dimethyl-2,4,5,6,7,7a-hexahydro-1H-inden-4-yl)-N,N,2-trimethylacrylamide] |  |  | did not reveal any significantly different behavior | effect on PTZ-induced seizure threshold vs diluent-treated controls ([2]; any tested dose i.p.): did not significantly differ
27.2 ± 6.7 | 677 ± 64 | 1.3 ± 0.2 |  |  | 11 ± 3.6 | 1.6 ± 0.3 | 51.4 ± 19.8 | 458 ± 124 | 1.6 ± 0.3 | 554 ± 49 | CCNC(=O)/C(C)=C/[C@@H]1CC[C@@H](C)[C@H]2CCC(C)=C12 [VA-EA, (E)-3-((4S,7R,7aR)-3,7-dimethyl-2,4,5,6,7,7a-hexahydro-1H-inden-4-yl)-N-ethyl-2-methylacrylamide] |  | 55.6 ± 0.4 | did not reveal any significantly different behavior | 
